Assay [1] deals with Mu-type opioid receptor (Cavia porcellus, UniProt P97266). In words: Compound was evaluated for the binding affinity to Opioid receptor mu using [3H]DAMGO as radioligand in guinea pig brain membrane.
Assay [2] concerns the target Kappa-type opioid receptor (Cavia porcellus, UniProt P41144). In words: Compound was evaluated for the binding affinity to opioid receptor kappa using [3H]-EK as radioligand in guinea pig brain membrane. In a few lines: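 Radioligand displacement in guinea pig brain membranes, modified from an earlier published method. [3H]EK was used with 1 μM DAMGO present to block μ sites.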

Assay [3] can be described thus: Compound was evaluated for the binding affinity to opioid receptor delta.

Each structure is given as a SMILES string.

Mu-type opioid receptor, sequence (P97266 whole entry): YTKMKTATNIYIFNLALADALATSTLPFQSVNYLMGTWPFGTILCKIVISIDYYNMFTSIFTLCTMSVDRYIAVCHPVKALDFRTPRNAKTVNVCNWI
Kappa-type opioid receptor, sequence (P41144 whole entry): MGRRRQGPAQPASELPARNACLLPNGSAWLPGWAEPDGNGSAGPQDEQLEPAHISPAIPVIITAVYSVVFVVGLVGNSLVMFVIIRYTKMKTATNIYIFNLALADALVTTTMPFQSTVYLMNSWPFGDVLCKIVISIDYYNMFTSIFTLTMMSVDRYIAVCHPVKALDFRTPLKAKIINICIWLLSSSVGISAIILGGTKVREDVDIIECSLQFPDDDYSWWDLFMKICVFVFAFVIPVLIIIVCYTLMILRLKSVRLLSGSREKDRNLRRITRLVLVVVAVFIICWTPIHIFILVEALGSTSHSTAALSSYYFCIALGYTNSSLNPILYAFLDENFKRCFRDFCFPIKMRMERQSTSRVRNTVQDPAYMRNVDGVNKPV

Turning to `Oc1ccc2c3c1O[C@H]1c4nc5ccccc5nc4C[C@@]4(O)[C@@H](C2)N(CC2CC2)CC[C@]314`, the Ki (in general, a dissociation constant, usually derived from enzyme kinetics or from competition with a known ligand) in assay [1] amounted to 7.3 nM; in assay [2], 191 nM. For the molecule `Cn1c2c(c3c1[C@@H]1Oc4c(O)ccc5c4[C@@]14CCN(CC1CC1)[C@H](C5)[C@]4(O)C3)CCCC2`, the inhibition constant Ki in assay [1] amounted to 16.8 nM; in assay [2] it was 203 nM. The matching figures for `Oc1ccc2c3c1O[C@H]1C(c4ccccc4)=CC[C@@]4(O)[C@@H](C2)N(CC2CC2)CC[C@]314`: 0.005 nM and 0.01 nM. `Oc1ccc2c3c1O[C@H]1C(c4c[nH]c5ccccc45)=CC[C@@]4(O)C(C2)N(CC2CC2)CC[C@]314` [4-cyclopropylmethyl-14-(1H-3-indolyl)-(1S,13S,17S)-12-oxa-4-azapentacyclo[9.6.1.01,13.05,17.07,18]octadeca-7(18),8,10,14-tetraene-10,17-diol] returned a Ki in assay [3] of 0.99 nM.

For the molecule `Oc1ccc2c3c1O[C@H]1c4oc5ccccc5c4C[C@@]4(O)[C@@H](C2)N(CC2CC2)CC[C@]314` [CAS_111555-58-9], the inhibition constant (Ki) in assay [1] came to 18.8 nM; in assay [2], 154 nM.

These data come from BindingDB's records for doi:10.1021/jm00109a027 (University of Minnesota, 1991).
